Values after ≈ are worked out from the molar mass of the structure shown.
Tests used:
[1] = tested on: Human immunodeficiency virus 1; test: Antiviral activity against HIV1 3B infected in human MT4 cells assessed as protection against virus-induced cytopathic effect after 5 days MTT assay; assay type: functional, cell-based; details: Human immunodeficiency virus 1, 3B, MT4, 120 h
Summary of the method: (§1)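 HIV-1 strain IIIB and HIV-2 strain ROD in MT-4 cells, MTT-based. Test compounds in serial five-fold dilutions, in triplicate wells run alongside mock-infected cells, with untreated infected and mock controls. MT-4 cells resuspended at 6 × 10^5 cells/mL. Absorbance read at 540 and 690 nm, median OD of three wells. EC50 is the 50% effective concentration.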

[2] = Antiviral activity against HIV2 ROD infected in human MT4 cells assessed as protection against virus-induced cytopathic effect after 5 days MTT assay; assay type: functional, cell-based, Human immunodeficiency virus type 2 (ISOLATE ROD); details: Human immunodeficiency virus 2, MT4, 120 h; summary of the method: as §1
[3] = Cytotoxicity against human MT4 cells assessed as decrease in cell viability after 5 days by MTT assay; assay type: toxicity, cell-based
Summary of the method: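 MT-4 cells in mock-infected wells of the anti-HIV MTT setup. Compounds in serial five-fold dilutions in triplicate, cells at 6 × 10^5 cells/mL. Absorbance at 540 and 690 nm, median OD of three wells. CC50 is the concentration that lowers OD540 of the mock-infected control by 50%.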

[4] = Selectivity index, ratio of CC50 for human MT4 cells to EC50 for HIV1 3B; assay type: toxicity, cell-based; details: read-out: Ratio CC50/EC50
Summary of the method: (§2)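 HIV-1 IIIB and HIV-2 ROD tested in MT-4 cells by MTT. Serial fivefold dilutions of compound added to triplicate mock- and virus-infected wells. MT-4 cells at 6 × 10^5 cells/mL. Absorbance read at 540/690 nm; median OD of three wells used. CC50 is the concentration reducing mock-infected OD540 by 50%. […]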

[5] = Selectivity index, ratio of CC50 for human MT4 cells to EC50 for HIV2 ROD; assay type: toxicity, cell-based; details: read-out: Ratio CC50/EC50; summary of the method: as §2
[6] = Cytotoxicity against human K562 cells assessed as decrease in cell proliferation after 72 hrs by XTT assay; details: K562, 72 h

| SMILES | EC50 [1] | EC50 [2] | CC50 at 120 h [3] | selectivity ratio [4] | selectivity ratio [5] | IC50 [6] |
| --- | --- | --- | --- | --- | --- | --- |
| Cc1ccc(C(C)C)c(OCc2n[nH]c(=S)n2Cc2ccccc2)c1 | > 13.1 µg/mL | > 13.1 µg/mL | 13.1 µg/mL (≈ 37 µM) | < 1 | < 1 |  |
| Cc1ccc(NC(=O)c2ccc(CN3CCN(C)CC3)cc2)cc1Nc1nccc(-c2cccnc2)n1 [IMATINIB] |  |  |  |  |  | 310 nM |
| Cc1cn([C@H]2C[C@H](N=[N+]=[N-])[C@@H](CO)O2)c(=O)[nH]c1=O [ZIDOVUDINE] | 0.0022 µg/mL (≈ 0.00823 µM) | 0.00094 µg/mL (≈ 0.00352 µM) | > 25 µg/mL | > 11600 | > 26700 |  |
| NS(=O)(=O)c1ccc(NC(=O)CSc2nnc(COc3ccc4ccccc4c3)n2Cc2ccccc2)cc1 | > 94.4 µg/mL | > 94.4 µg/mL | 94.5 µg/mL (≈ 169 µM) | < 1 | < 1 |  |
| CC(=O)Nc1ccc(OCc2n[nH]c(=S)n2Cc2ccccc2)cc1 | > 79 µg/mL | > 79 µg/mL | 79 µg/mL (≈ 223 µM) | < 1 | < 1 |  |
| CCOC(=O)c1ccc(NC(=O)CSc2nnc(COc3ccc(NC(C)=O)cc3)n2Cc2ccccc2)cc1 | > 91.1 µg/mL | > 91.1 µg/mL | 91.1 µg/mL (≈ 163 µM) | < 1 | < 1 |  |
| S=c1[nH]nc(COc2ccc3ccccc3c2)n1Cc1ccccc1 | > 85.8 µg/mL | > 85.8 µg/mL | ≥ 85.8 µg/mL | ≤ 1 | ≤ 1 |  |
| Cc1ccc(C(C)C)c(OCc2nnc(SCC(=O)Nc3ccc([N+](=O)[O-])cc3)n2Cc2ccccc2)c1 | > 11.2 µg/mL | > 11.2 µg/mL | 11.2 µg/mL (≈ 21 µM) | < 1 | < 1 |  |
| CC(=O)Nc1ccc(OCc2nnc(SCC(=O)Nc3ccc(S(N)(=O)=O)cc3)n2Cc2ccccc2)cc1 | > 125 µg/mL | > 125 µg/mL | > 125 µg/mL | 1 | 1 |  |
| O=C(CSc1nnc(COc2ccc3ccccc3c2)n1Cc1ccccc1)Nc1ccc(Cl)cc1 | > 4.93 µg/mL | > 4.93 µg/mL | ≥ 4.93 µg/mL | ≤ 1 | ≤ 1 |  |
| O=C(CSc1nnc(COc2ccc3ccccc3c2)n1Cc1ccccc1)Nc1ccc(Br)cc1 | > 58 µg/mL | > 58 µg/mL | 58 µg/mL (≈ 104 µM) | < 1 | < 1 |  |
| CCOC(=O)c1ccc(NC(=O)CSc2nnc(COc3cc(C)ccc3C(C)C)n2Cc2ccccc2)cc1 | > 19.8 µg/mL | > 19.8 µg/mL | 19.8 µg/mL (≈ 35.5 µM) | < 1 | < 1 |  |
| Nc1ccn([C@H]2CC[C@@H](CO)O2)c(=O)n1 [ZALCITABINE] |  | 0.19 µg/mL (≈ 0.9 µM) | > 20 µg/mL | > 127 | > 108 |  |
| O=C(COc1ccc2ccccc2c1)NNC(=S)NCc1ccccc1 | > 61.4 µg/mL | > 61.4 µg/mL | ≥ 61.4 µg/mL | ≤ 1 | ≤ 1 |  |
| O=c1[nH]cnc2c1ncn2[C@H]1CC[C@@H](CO)O1 [DIDANOSINE] | 2.09 µg/mL (≈ 8.85 µM) | 3.78 µg/mL (≈ 16 µM) | > 50 µg/mL | > 24 | > 13 |  |
| Cc1ccnc2c1NC(=O)c1cccnc1N2C1CC1 [NEVIRAPINE] |  | > 4 µg/mL | > 4 µg/mL | > 80 | < 1 |  |
| CC(=O)Nc1ccc(OCC(=O)NNC(=S)NCc2ccccc2)cc1 | > 83.5 µg/mL | > 83.5 µg/mL | 83.5 µg/mL (≈ 224 µM) | < 1 | < 1 |  |
| CCOC(=O)c1ccc(NC(=O)CSc2nnc(COc3ccc4ccccc4c3)n2Cc2ccccc2)cc1 | > 90.7 µg/mL | > 90.7 µg/mL | ≥ 90.7 µg/mL | ≤ 1 | ≤ 1 |  |
| Cc1ccc(C(C)C)c(OCC(=O)NNC(=S)NCc2ccccc2)c1 | > 12.6 µg/mL | > 12.6 µg/mL | 12.6 µg/mL (≈ 34 µM) | < 1 | < 1 |  |
| Cc1ccc(C(C)C)c(OCc2nnc(SCC(=O)Nc3ccc(Br)cc3)n2Cc2ccccc2)c1 | > 66.7 µg/mL | > 66.7 µg/mL | 66.7 µg/mL (≈ 118 µM) | < 1 | < 1 |  |
| O=C(CSc1nnc(COc2ccc3ccccc3c2)n1Cc1ccccc1)Nc1ccc([N+](=O)[O-])cc1 | > 116 µg/mL | > 116 µg/mL | ≥ 116 µg/mL | ≤ 1 | ≤ 1 |  |
| CC(=O)Nc1ccc(OCc2nnc(SCC(=O)Nc3ccc(Cl)cc3)n2Cc2ccccc2)cc1 | > 14 µg/mL | > 14 µg/mL | 14 µg/mL (≈ 26.8 µM) | < 1 | < 1 |  |
| CC(=O)Nc1ccc(OCc2nnc(SCC(=O)Nc3ccc([N+](=O)[O-])cc3)n2Cc2ccccc2)cc1 | > 105 µg/mL | > 105 µg/mL | 105 µg/mL (≈ 197 µM) | < 1 | < 1 |  |
